Measurements from different studies.
Each line is one published result; the experiments were not run side by side.
MET M1250T: Hepatocyte growth factor receptor (MET, Homo sapiens, UniProt P08581, M1250T)
MET: Hepatocyte growth factor receptor (MET, Homo sapiens, UniProt P08581)
MET Y1235D: Hepatocyte growth factor receptor (MET, Homo sapiens, UniProt P08581, Y1235D)

SMILES	target	test	conditions	remaining binding [%]
N[C@@H]1CCN(c2nccc(-c3cnn4ncccc34)n2)C1	MET M1250T	binding	1 µM	100
Cc1cnc(Nc2ccc(C(=O)N3CCC(N4CCCC4)CC3)cc2)nc1-c1cc2ccccc2s1	MET	binding, competition with immobilised ligand	1 µM	100
CC(=O)Nc1c(C(C)=O)c(=O)n(C)c2nc(-c3ccc(Cl)cc3Cl)c(-c3ccc(Cl)cc3)cc12	MET	cell-free assay, competition with immobilised ligand	1 µM	100
Cc1cnn2ncc(-c3ccnc(N(C)C)n3)c2c1	MET M1250T	binding	1 µM	61
c1cncc(-c2cccc(Nc3nccc(NC4CCCCC4)n3)c2)c1	MET M1250T	binding, competition with immobilised ligand	10 µM	29
COc1cnc(Nc2cccc(S(N)(=O)=O)c2)nc1N1CCN(c2ccccc2)CC1	MET Y1235D	binding, competition with immobilised ligand	1 µM	100
CN(CCCC(F)(F)F)c1nccc(-c2cnn3ncccc23)n1	MET	binding	1 µM	100
Nc1ncc2c(n1)-c1c([nH]c3ccc(C#CC4CC4)cc13)CCCC2	MET M1250T	binding, competition with immobilised ligand	1 µM	95
CN(C)C(=O)Cn1cc(-c2nc(C3(c4ccc(-c5cnc(N)nc5)cc4)CC3)no2)cn1	MET	cell-free assay, competition with immobilised ligand	1 µM	73
O=C(c1ccc(Nc2ncc(Cl)c(-c3cc4ccccc4s3)n2)cc1)N1CCC(N2CCCC2)CC1	MET	binding, competition with immobilised ligand	1 µM	82
CN(C)c1nccc(-c2cnn3ncccc23)n1	MET Y1235D	binding	1 µM	90
COc1cc(-c2cn(C3CCc4c(F)cccc4N(CC(F)(F)F)C3=O)nn2)ccc1-n1cnc(C)c1 (stereo not drawn)	MET M1250T	cell-free assay, competition with immobilised ligand	1 µM	100
C[C@H]1CCN(c2nccc(-c3cnn4ncccc34)n2)C1	MET	binding	1 µM	94
O=C1CCc2cc(Nc3cc(OC4CCOCC4)c([N+](=O)[O-])cc3Cl)ccc2N1	MET Y1235D	cell-free assay, competition with immobilised ligand	1 µM	100
O=C(Nc1c[nH]nc1C(=O)NC1CCNCC1)c1cc(F)cc(F)c1	MET M1250T	binding, competition with immobilised ligand	1 µM	100
O=C(c1ccc(Nc2nccc(-c3cc4ccccc4s3)n2)cc1)N1CCC(N2CCCC2)CC1	MET Y1235D	binding, competition with immobilised ligand	1 µM	85
O=C(NC[C@@H]1[C@H]2CN(C(=O)OCc3cc(C(F)(F)F)cc(C(F)(F)F)c3)C[C@@H]12)c1ccc2[nH]nnc2c1	MET M1250T	cell-free assay, competition with immobilised ligand	1 µM	100
CNC(=O)[C@@H]1CC[C@@H](n2c(-c3ccc4cnccc4c3)nc3ccc(C(=O)NCc4cccc(C(N)=O)c4)cc32)C1	MET M1250T	binding, competition with immobilised ligand	1 µM	100
